Values after ≈ are worked out from the molar mass of the structure shown. Starred links: 1 amine or outer side, 2 acyl side, 3 side chain; linkers in the order of their positions; H or OH if unused. Positions of bridges follow the written chain, without caps; N, C: chain ends. Non-standard residues stand in square brackets, D forms with d. Residues, ends and D or L forms follow the SMILES beside them. *: point of attachment. hTyr(3S-OH,4S-OH,3'-OSO3H) = N[C@H](C(=O)O)[C@H](O)[C@@H](O)c1ccc(O)c(OS(=O)(=O)O)c1; Orn(4R-OH,5R-OH) = O=C([C@H](C[C@@H](O)[C@@H](O)N[*:3])N[*:1])[*:2]; Pro(3S-OH,4S-Me) = C[C@H]1CN[C@H](C(=O)O)[C@H]1O; X1 = CCCCCOc1ccc(-c2cc(-c3ccc(C(=O)*)cc3)no2)cc1; Gln(3R-OH) = NC(=O)C[C@@H](O)[C@H](N)C(=O)O; Hyp = O=C(O)[C@@H]1C[C@@H](O)CN1
What was measured:
Assay type in all cases: functional
Candida dubliniensis [1] = test: Antifungal activity against Candida dubliniensis 10035 after 48 hrs; conditions: Candida dubliniensis, 10035, 48 h
In short: (§1)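 CLSI M27-A3 broth microdilution. Yeast inoculum was adjusted with a hemocytometer. MIC was read at 24 h or 48 h as the lowest concentration giving 50% growth inhibition.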

Candida dubliniensis [2] = test: Antifungal activity against Candida dubliniensis 10035 after 24 hrs; conditions: Candida dubliniensis, 10035, 24 h; in short: as §1
Candida dubliniensis [3] = test: Antifungal activity against Candida dubliniensis 10034 after 24 hrs; conditions: Candida dubliniensis, 10034, 24 h; in short: as §1
Candida dubliniensis [4] = test: Antifungal activity against Candida dubliniensis 9453 after 48 hrs; conditions: Candida dubliniensis, 9453, 48 h; in short: as §1
Candida dubliniensis [5] = test: Antifungal activity against Candida dubliniensis 9453 after 24 hrs; conditions: Candida dubliniensis, 9453, 24 h; in short: as §1
Candida dubliniensis [6] = test: Antifungal activity against Candida dubliniensis 10033 by hemocytometry
In short: (§2)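 Minimal fungicidal concentration from the broth dilution test, defined as the lowest drug level giving ≥99.9% reduction in CFU/ml. Inocula were adjusted by hemocytometer.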

Candida dubliniensis [7] = test: Antifungal activity against Candida dubliniensis FMR 10032 infected in OF1 mouse assessed as fungal count in spleen at 10 mg/kg/day, iv […]
In short: (§3)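 Immunocompetent male OF1 mice, 10 per group, were challenged i.v. with 1.5 × 10^7 CFU. Drug was given i.v. once daily at 1 or 10 mg/kg for 3 days, starting 24 h post-challenge; controls were untreated. Mice were killed 1 day after the last dose. Kidneys and spleen were homogenized in saline, serial 10-fold dilutions were plated on Sabouraud agar at 35°C for 3 days, and mean log10 CFU was reported.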

Candida dubliniensis [8] = test: Antifungal activity against Candida dubliniensis FMR 10032 infected in immunosuppressed OF1 mouse assessed as fungal count in spleen at 1 mg/kg/day, iv […]
In short: (§4)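 Male OF1 mice, 10 per group, were immunosuppressed on infection day with cyclophosphamide 200 mg/kg i.p. plus 5-fluorouracil 150 mg/kg i.v., then challenged i.v. with 1.5 × 10^5 CFU. Drug was given at 1 mg/kg i.v. once daily for 5 days, starting 24 h after challenge. One day after treatment ended, kidney and spleen homogenates were plated in 10-fold dilutions on Sabouraud agar (35°C, 3 days) and mean log10 CFU was reported.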

Candida dubliniensis [9] = test: Antifungal activity against Candida dubliniensis 9456 after 24 hrs; conditions: Candida dubliniensis, 9456, 24 h; in short: as §1
Candida dubliniensis [10] = test: Antifungal activity against Candida dubliniensis FMR 10032 infected in OF1 mouse assessed as fungal count in spleen at 1 mg/kg/day, iv […]; in short: as §3
Candida dubliniensis [11] = test: Antifungal activity against Candida dubliniensis FMR 10032 infected in OF1 mouse assessed as fungal count in kidney at 1 mg/kg/day, iv […]; in short: as §3
Candida dubliniensis [12] = test: Antifungal activity against Candida dubliniensis 10034 after 48 hrs; conditions: Candida dubliniensis, 10034, 48 h; in short: as §1
Candida dubliniensis [13] = test: Antifungal activity against Candida dubliniensis FMR 10032 infected in immunosuppressed OF1 mouse assessed as fungal count in kidney at 1 mg/kg/day, iv […]; in short: as §4
Candida dubliniensis [14] = test: Antifungal activity against Candida dubliniensis 9453 by hemocytometry; in short: as §2
Candida dubliniensis [15] = test: Antifungal activity against Candida dubliniensis 10032 after 24 hrs; conditions: Candida dubliniensis, 10032, 24 h; in short: as §1
Candida dubliniensis [16] = test: Antifungal activity against Candida dubliniensis 10033 after 24 hrs; conditions: Candida dubliniensis, 10033, 24 h; in short: as §1
Candida dubliniensis [17] = test: Antifungal activity against Candida dubliniensis FMR 10034 infected in immunosuppressed OF1 mouse assessed as fungal count in kidney at 1 mg/kg/day, iv […]; in short: as §4
Candida dubliniensis [18] = test: Antifungal activity against Candida dubliniensis 10034 by hemocytometry; in short: as §2
Candida dubliniensis [19] = test: Antifungal activity against Candida dubliniensis 10032 by hemocytometry; in short: as §2
Candida dubliniensis [20] = test: Antifungal activity against Candida dubliniensis 9456 after 48 hrs; conditions: Candida dubliniensis, 9456, 48 h; in short: as §1
Candida dubliniensis [21] = test: Antifungal activity against Candida dubliniensis 10034 assessed as compound concentration at which paradoxical growth of observed after 48 hrs
In short: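 In the same broth dilution (CLSI M27-A3) tests, read at 24 or 48 h, this is the range of drug concentrations over which paradoxical growth appeared. It was not set when growth occurred across the whole tested range (trailing).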

Candida dubliniensis [22] = test: Antifungal activity against Candida dubliniensis FMR 10032 infected in OF1 mouse assessed as fungal count in kidney at 10 mg/kg/day, iv […]; in short: as §3
Candida dubliniensis [23] = test: Antifungal activity against Candida dubliniensis FMR 10034 infected in OF1 mouse assessed as fungal count in spleen at 1 mg/kg/day, iv […]; in short: as §3
Candida dubliniensis [24] = test: Antifungal activity against Candida dubliniensis 10033 after 48 hrs; conditions: Candida dubliniensis, 10033, 48 h; in short: as §1
Candida dubliniensis [25] = test: Antifungal activity against Candida dubliniensis FMR 10034 infected in OF1 mouse assessed as fungal count in kidney at 1 mg/kg/day, iv […]; in short: as §3
Candida dubliniensis [26] = test: Antifungal activity against Candida dubliniensis 9456 by hemocytometry; in short: as §2
Candida dubliniensis [27] = test: Antifungal activity against Candida dubliniensis 10031 after 24 hrs; conditions: Candida dubliniensis, 10031, 24 h; in short: as §1
Candida dubliniensis [28] = test: Antifungal activity against Candida dubliniensis FMR 10034 infected in OF1 mouse assessed as fungal count in kidney at 10 mg/kg/day, iv […]; in short: as §3
Candida dubliniensis [29] = test: Antifungal activity against Candida dubliniensis 10031 after 48 hrs; conditions: Candida dubliniensis, 10031, 48 h; in short: as §1
Candida dubliniensis [30] = test: Antifungal activity against Candida dubliniensis FMR 10034 infected in OF1 mouse assessed as fungal count in spleen at 10 mg/kg/day, iv […]; in short: as §3
Candida dubliniensis [31] = test: Antifungal activity against Candida dubliniensis FMR 10034 infected in immunosuppressed OF1 mouse assessed as fungal count in spleen at 1 mg/kg/day, iv […]; in short: as §4
Candida dubliniensis [32] = test: Antifungal activity against Candida dubliniensis 10031 by hemocytometry; in short: as §2
Candida dubliniensis [33] = test: Antifungal activity against Candida dubliniensis 10032 after 48 hrs; conditions: Candida dubliniensis, 10032, 48 h; in short: as §1

MIC50 (Candida dubliniensis [1]): 0.03 µg/mL (≈ 0.0236 µM)
MIC50 (Candida dubliniensis [2]): 0.03 µg/mL (≈ 0.0236 µM)
MIC50 (Candida dubliniensis [3]): 0.06 µg/mL (≈ 0.0472 µM)
MIC50 (Candida dubliniensis [4]): 0.125 µg/mL (≈ 0.0984 µM)
MIC50 (Candida dubliniensis [5]): 0.125 µg/mL (≈ 0.0984 µM)
MIC50 (Candida dubliniensis [9]): 0.06 µg/mL (≈ 0.0472 µM)
MIC50 (Candida dubliniensis [12]): 0.125 µg/mL (≈ 0.0984 µM)
MIC50 (Candida dubliniensis [15]): < 0.03 µg/mL
MIC50 (Candida dubliniensis [16]): 0.125 µg/mL (≈ 0.0984 µM)
MIC50 (Candida dubliniensis [20]): 0.125 µg/mL (≈ 0.0984 µM)
MIC50 (Candida dubliniensis [24]): 0.25 µg/mL (≈ 0.197 µM)
MIC50 (Candida dubliniensis [27]): 0.125 µg/mL (≈ 0.0984 µM)
MIC50 (Candida dubliniensis [29]): 0.125 µg/mL (≈ 0.0984 µM)
MIC50 (Candida dubliniensis [33]): 0.125 µg/mL (≈ 0.0984 µM)
SMILES: CCCCCOc1ccc(-c2cc(-c3ccc(C(=O)N[C@H]4C[C@@H](O)[C@@H](O)NC(=O)[C@@H]5[C@@H](O)[C@@H](C)CN5C(=O)[C@H]([C@H](O)CC(N)=O)NC(=O)[C@H]([C@H](O)[C@@H](O)c5ccc(O)c(OS(=O)(=O)O)c5)NC(=O)[C@@H]5C[C@@H](O)CN5C(=O)[C@H]([C@@H](C)O)NC4=O)cc3)no2)cc1 [MICAFUNGIN] (X1-[Orn(4R-OH,5R-OH)]T[Hyp][hTyr(3S-OH,4S-OH,3'-OSO3H)][Gln(3R-OH)][Pro(3S-OH,4S-Me)]; lactam 1-C)
MFC (Candida dubliniensis [6]): 2 µg/mL (≈ 1.57 µM)
log10cfu (Candida dubliniensis [7]): 3.58
log10cfu (Candida dubliniensis [8]): 2.62
log10cfu (Candida dubliniensis [10]): 3.97
log10cfu (Candida dubliniensis [11]): 4.25
log10cfu (Candida dubliniensis [13]): 5.47
MFC (Candida dubliniensis [14]): > 16 µg/mL
log10cfu (Candida dubliniensis [17]): 6.47
MFC (Candida dubliniensis [18]): > 16 µg/mL
MFC (Candida dubliniensis [19]): 4 µg/mL (≈ 3.15 µM)
Activity (Candida dubliniensis [21]): 2 µg/mL
log10cfu (Candida dubliniensis [22]): 3.23
log10cfu (Candida dubliniensis [23]): 4.79
log10cfu (Candida dubliniensis [25]): 6.33
MFC (Candida dubliniensis [26]): > 16 µg/mL
log10cfu (Candida dubliniensis [28]): 4.69
log10cfu (Candida dubliniensis [30]): 4.18
log10cfu (Candida dubliniensis [31]): 3.26
MFC (Candida dubliniensis [32]): > 16 µg/mL

Reference: ChEMBL document CHEMBL1649289, “Paradoxical growth of Candida dubliniensis does not preclude in vivo response to echinocandin therapy” (2009)
